Experimental data: PMC5538687 (International Journal of Nanomedicine, 2017)
Read-outs that look alike come from different tables or passages of the source.

What was measured:
Eca109 xenograft tumor = assay: In vivo imaging and biodistribution; set-up: species or system BALB/c-nude mice; details: 100 μL, 100 nM by peptide, i.v.; 1 hour postinjection
[1] = system: Eca109 xenograft tumor (FAPα in tumor stroma); assay type: in vivo, BALB/c-nude mice; details: for AUC of ROC curve, ESCC vs healthy mice: 1 hour urine, n=10 per group
How it was run: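 BALB/c-nude mice aged 4–6 weeks were given 5×10⁶ Eca109 cells s.c. and grown 4 weeks to tumours of 100–300 mm³. Tumour-bearing and age-matched healthy mice (n=10 each) were co-injected via the tail vein with probe nanoparticles (100 μL PBS; 100 or 10 nM by peptide) plus control peptide at the same level. Urine was collected at set times, with 1 h urine used for diagnosis. It was stored at −80°C, diluted 1:10–10² in PBS/1% BSA, and run by ELISA in at least duplicate. ROC analysis was applied.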

mouse FAPα protein = target: T1, mouse FAPα protein (Mus musculus, UniProt P97321); assay: In vitro protease assay with recombinant FAPα; assay type: biochemical; details: 37°C
T1 sequence (P97321 1-761): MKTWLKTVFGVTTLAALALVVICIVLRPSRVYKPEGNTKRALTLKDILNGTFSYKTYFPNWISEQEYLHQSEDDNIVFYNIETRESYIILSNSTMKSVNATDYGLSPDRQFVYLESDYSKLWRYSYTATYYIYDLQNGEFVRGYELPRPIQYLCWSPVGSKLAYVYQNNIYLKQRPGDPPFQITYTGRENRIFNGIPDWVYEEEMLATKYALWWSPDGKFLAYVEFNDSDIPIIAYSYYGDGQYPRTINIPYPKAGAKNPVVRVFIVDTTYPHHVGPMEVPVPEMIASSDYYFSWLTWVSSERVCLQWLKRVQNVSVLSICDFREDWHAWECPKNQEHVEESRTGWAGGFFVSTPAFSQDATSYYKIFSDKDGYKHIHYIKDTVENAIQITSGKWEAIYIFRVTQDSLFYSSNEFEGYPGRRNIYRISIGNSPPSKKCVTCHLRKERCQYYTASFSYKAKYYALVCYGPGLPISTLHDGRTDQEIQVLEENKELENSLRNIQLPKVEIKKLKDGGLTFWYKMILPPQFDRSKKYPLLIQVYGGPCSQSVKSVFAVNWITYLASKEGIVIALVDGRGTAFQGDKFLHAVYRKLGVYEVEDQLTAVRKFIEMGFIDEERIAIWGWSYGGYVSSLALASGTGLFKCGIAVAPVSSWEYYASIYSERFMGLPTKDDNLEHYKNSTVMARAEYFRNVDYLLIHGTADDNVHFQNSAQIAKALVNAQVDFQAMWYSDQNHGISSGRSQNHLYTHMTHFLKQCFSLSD

Level of cleaved reporter peptides over time (mouse FAPα protein; marker-MNPs treated with 10 nM FAPα): increased over time
Substance: Bio-eGvndneeGffsar-K [5-FAM]-GPGPNQC [marker-MNPs]
In vivo fluorescence imaging of tumor-bearing mice vs control (Eca109 xenograft tumor): strong fluorescent activation in the tumor region and bladder
Sensitivity ([1]; 10 nM group): 90%
Specificity ([1]; 10 nM group): 97%
AUC of ROC curve, ESCC vs healthy mice ([1]; 10 nM group): 0.97
Sensitivity ([1]; 100 nM group): 100%
Specificity ([1]; 100 nM group): 100%
AUC of ROC curve, ESCC vs healthy mice ([1]; 100 nM group): 1.0
Time of peak concentration of cleaved reporter peptide in urine ([1]; 100 nM marker-MNPs i.v., ESCC tumor mice, n=3, ELISA): 60 min
Time at which urinary cleaved reporter dropped to the bottom line ([1]; 100 nM marker-MNPs i.v., ESCC tumor mice, postinjection): 150 min
Urine reporter in healthy mice ([1]; 100 nM marker-MNPs i.v., healthy mice, 0–180 min): not detectable
Ratio of reporter to reporter control, ESCC vs healthy mice ([1]; 1 hour postinjection urine, P<0.0001): significantly higher than in healthy control mice
Level of cleaved reporter peptides with increasing FAPα concentration (mouse FAPα protein; marker-MNPs 10 nM by peptide, recombinant FAPα 0.1–100 pM, 1 hour, ELISA, n=3 per dose): elevated levels of cleaved reporter peptides were detected by ELISA with increasing concentration of FAPα
